This note sets out measurements from the RNAGym collection of RNA variant scans (doi:10.1126/science.aae0568).

First the molecules themselves.
B1: tRNA (parent)
chain: GUUCCGUUGGCGUAAUGGUAACGCGUCUCCCUCCUAAGGAGAAGACUGCGGGUUCGAGUCCCGUACGGAACG

This sample holds only a part of the variants without activity.

In this data set the parent is B1. Kind of data set: yeast fitness relative to wild type (ratio to wild type); higher = fitter; tRNA-Arg(CCU), competitive growth, 37 C, YPD. Summed up:
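Gene amplicons from the start population and from each of six end populations were read by 100-nucleotide paired-end sequencing. Those end populations came from pooled Saccharomyces cerevisiae strains carrying tRNA-Arg(CCU) gene variants at the native locus, competed in YPD at 37°C for 24 hours. Fitness relative to wild type was worked out from changes in genotype frequencies. Genotypes needed ≥ 100 starting reads, and estimates < 0.5 were set to 0.5.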
As to C31A A42U, the yeast fitness amounted to 0.909.

C4A U32A G38C U47A: the yeast fitness is not above 0.5. To A20G C49U U53G A65G belongs not above 0.5; to G17A U32C A40G A70G, not above 0.5. For C11A C30G C34G, the yeast fitness was determined as 0.579. With G9C C11A C33A C34A A37C A43G, the yeast fitness is not above 0.5. As for U2G A20C G38A C46A, the yeast fitness was not above 0.5. Then U3A U35C A57C, with not above 0.5; and A14U G23C C55A, with 0.559. G9A C60G: the yeast fitness came to 0.629. To A14G C30A C34A A43C C62U belongs not above 0.5. Consider C30U C31U A40C A65C, for which the yeast fitness is not above 0.5.

For the variant A15U A40U G63A, the yeast fitness was not above 0.5. Consider A15C G17A C22U G23C G51A A70U, for which the yeast fitness was 0.596. With C4G C11G U26A, the yeast fitness is not above 0.5. To C30G A40G C49U belongs not above 0.5; to U35G C62U, 0.7; to A14C A57U C61U, not above 0.5. As to A15C C31A C34A, the yeast fitness is not above 0.5.

Consider G9C C27G C46U, for which the yeast fitness was 0.582.

Take C5G A40G: the yeast fitness was 0.755.

For G6A A20U C46A C55G, the yeast fitness is not above 0.5. In the case of C55A A69C, the yeast fitness stood at 0.613.

Turning to C30U G68C, the yeast fitness was determined as 0.813.

C11G G23A C34G: the yeast fitness was not above 0.5. Turning to A14C C34G A43U G48A, the yeast fitness was not above 0.5. With C5A C22G G25A, the yeast fitness was not above 0.5. In the case of A20C G58C, the yeast fitness was determined as 1.03. Consider C5U U8A A65U, for which the yeast fitness is not above 0.5. Consider C11U A15U C27G A40C, for which the yeast fitness was not above 0.5.

On to G10C C33A C62A, for which the yeast fitness amounted to 0.652.

On to U13C C29A G51C G63A, for which the yeast fitness is not above 0.5. To A14G A69U A70C belongs 0.726; to G6A U7A C60G, not above 0.5; to A43G G58U, 0.707. U2C C4U A70C: the yeast fitness was 0.733. For the variant A14G C24U G52A C60U, the yeast fitness is not above 0.5. Then C4U A15G G23C A37U, with not above 0.5.

Turning to C27G C31U C34G A37G A65C, the yeast fitness was not above 0.5. Regarding G12A A65U, the yeast fitness is 0.861. C27G C34G A45G G51C A70G: the yeast fitness is not above 0.5. For C31U A40C C55G G68A A69U, the yeast fitness came out at 0.581. As to U8C G18C A21C U47A G48C U54G A65C, the yeast fitness is not above 0.5. As for C22U C30G A57U, the yeast fitness is not above 0.5. G25C G41C G48C: the yeast fitness is not above 0.5. For U3A A14U A20C, the yeast fitness was not above 0.5. For C24A C31U A45U A69U, the yeast fitness is not above 0.5. For the variant G9C A57C, the yeast fitness came to 0.56. Consider U8A C62U, for which the yeast fitness is 0.7. As for G18C C55G, the yeast fitness is 0.585. In the case of C30U C31U A37G A43G, the yeast fitness was not above 0.5. In the case of C11U A15G A43U, the yeast fitness is 0.666. Consider C27U A42U C62U A65C G67A, for which the yeast fitness was not above 0.5. With A45C U53A, the yeast fitness is 0.727. Consider C49U C61A A65U, for which the yeast fitness is not above 0.5. For the variant A57G A65C, the yeast fitness was 0.919. With A14G C30G, the yeast fitness worked out at 0.591. To G23A U26G A65C belongs not above 0.5; to G10C C27G A42C C49A, not above 0.5. For U13C G23A G63A A70U, the yeast fitness stood at 0.527.

For A14U U19A A36C G58C A69U, the yeast fitness is 0.555.

As to U7A G12C C34U C66G, the yeast fitness is not above 0.5. Then G56C A69U A70C, with not above 0.5; and C4U G9C C33G U54C, with not above 0.5.

With C5U G17A C66A, the yeast fitness worked out at 0.522. As to U7G A36G A45G C49U, the yeast fitness is 0.641. Then A14G A21C C30G, with not above 0.5. For the variant C24A C31G C62A, the yeast fitness stood at 0.594.

As for U35C C66U, the yeast fitness is 0.781.

For the variant G17A C46G, the yeast fitness worked out at 0.712. Turning to A20C U35A A36G G44C G68U, the yeast fitness was not above 0.5.

Turning to A43G C49U U54C, the yeast fitness was determined as 0.522. For C11G U47A C61G, the yeast fitness was not above 0.5. Then U7G A14G U35G A43G, with 0.557.

Turning to C5U A21C C31U, the yeast fitness came to 0.695. Then A15U A37U G67C, with not above 0.5; and C4U U28C C29U G63C A65U, with not above 0.5; and C11U A15U G38A, with not above 0.5.

In the case of C22A A43C, the yeast fitness was determined as 0.694.

On to C22G C24G U32A C66U, for which the yeast fitness is not above 0.5. To C31U C55G A70C belongs 0.535. To G18C C29U belongs 0.546; to C29U C31U U54G G68C, not above 0.5; to U19C C31G A65U, 0.596. Then U8G G12A U32A G50C G52C C55U, with not above 0.5; and U8C G44C C60G, with 0.53; and G51A U59C, with 0.692. Take C22G U26C U32A G48A: the yeast fitness is not above 0.5. For A15U C31G U54G, the yeast fitness is not above 0.5. To C11G C29U C34U belongs 0.506. For A14U G18C C29U A37U, the yeast fitness is not above 0.5.

As to C4U C22G U28A A36U C66U, the yeast fitness was not above 0.5. Consider U3C A37G, for which the yeast fitness amounted to 0.784. Then G10C G67C, with 0.67. With C5U A20C A36G G52C, the yeast fitness was 0.567.

On to U54A U59C C61G, for which the yeast fitness is not above 0.5.

G39A: the yeast fitness is 0.986.

Turning to G10C C27A C34A A40G C60U A65U, the yeast fitness is not above 0.5.

For the variant U2A C11G U35G U47A G48A A65U, the yeast fitness was not above 0.5.

For C33A A70U, the yeast fitness was determined as 0.655. For U7G C27A A36C A42U U64G, the yeast fitness worked out at 0.528. To A15U A43U C55U C60A belongs 0.69; to A15G C30A C62A, not above 0.5; to G18C U19G C27U A43U A65U, not above 0.5. For the variant U32C C33A, the yeast fitness turned out to be 0.628. A15U C27U C66A: the yeast fitness was not above 0.5. In the case of G18C U28A A42U, the yeast fitness was not above 0.5. To C11G U35A belongs 0.528; to G9C G12A A21C U26A G39C, 0.632. C34U A42U C66U: the yeast fitness was not above 0.5. As for C5G U53C A65C, the yeast fitness is not above 0.5. Then C11U A14G C46A G51A, with 0.615; and C11A A21C C31A C46G, with not above 0.5. Turning to A20U A40U U59A, the yeast fitness is not above 0.5.

Take U16C U28C A37C G56A U59C: the yeast fitness is not above 0.5. Turning to A57U G58C, the yeast fitness was 0.636. For A15G A70G, the yeast fitness is 0.999.

Consider C22U U32C G52A C61U, for which the yeast fitness is not above 0.5. Regarding U2G C4U C33G A37U U64G, the yeast fitness is not above 0.5.

For the variant U13G G68A, the yeast fitness stood at 0.798. To G52A A57G G58A belongs 0.565; to C4A U8C U59A, not above 0.5; to C5U C29G C30G, not above 0.5. Then A14U G58A C61U, with 0.509; and U53C A57C, with 0.54; and U35G A40C C62G C66G, with 0.539. Consider U19A C24G C33G C34G, for which the yeast fitness came to 0.528. For the variant A37C C49A, the yeast fitness amounted to 0.651.

In the case of G25C C29G A43G, the yeast fitness is not above 0.5. For U13A G23A A36C G38A C60G C62G, the yeast fitness was found to be 0.557. For the variant U13A U26G C27A G39C A42G G51C, the yeast fitness was not above 0.5. For U2G C5U C34G C62U, the yeast fitness is not above 0.5.

Regarding A42U G63U, the yeast fitness turned out to be 0.701. For U13C A65G, the yeast fitness is 0.956. To G25A C31G C55G belongs not above 0.5. A45U G48C: the yeast fitness worked out at 0.857.

On to A15C A36G C49U G67U, for which the yeast fitness was 0.632.

Take U35C A42C U64A: the yeast fitness is not above 0.5.

Take A15C G17A C22U G23C G51A: the yeast fitness came to 0.565. As for C5U G10C C30G C34U A42C G52A, the yeast fitness was not above 0.5. On to C5G C30U U32A C49G, for which the yeast fitness was not above 0.5. With U2G U28G G51C U64A C66U A69C, the yeast fitness was not above 0.5. Take U26G G68A: the yeast fitness worked out at 0.824.

In the case of C11U C27G C31G G39C G56A C61A A69G, the yeast fitness was determined as 0.641. Regarding C24A C31G C60U, the yeast fitness is not above 0.5.

For the variant C11G C27U C46G, the yeast fitness was not above 0.5. As for G17C C22G C30U G41C, the yeast fitness was 0.612. On to C29A A69C, for which the yeast fitness was determined as 0.679. On to C5A U59G, for which the yeast fitness was found to be 0.746. As for C24U C31G A37G, the yeast fitness came out at 0.529. With U26A G48C, the yeast fitness was 0.78. Then C5U U47A G48C G51A, with not above 0.5; and C24G C66U A69C, with not above 0.5.

Take C11G C49U C62U A70U: the yeast fitness is not above 0.5. For the variant C5G U35A, the yeast fitness was found to be 0.615. Then U13A G67C, with 0.945; and C22U C27U A70C, with 0.599. Then U2C G51A, with 0.822.

In the case of C5A C27G, the yeast fitness turned out to be 0.709.

Turning to G9C A57G U59A, the yeast fitness is not above 0.5.

On to C22A A70G, for which the yeast fitness is 0.948. Turning to A14C C55G, the yeast fitness is 0.827.

As to U13C U26A, the yeast fitness came out at 0.982.

As for G6C C24A U28A C34U, the yeast fitness is not above 0.5. For U16G C29G G58A, the yeast fitness was found to be 0.59.

As to U2C U53A, the yeast fitness was found to be 0.7. For the variant C4G U16A A36C A57C C61A U64C, the yeast fitness is not above 0.5.
